The results in this text go back to ChEMBL document CHEMBL2417474, “Synthesis, antiproliferative and anti-inflammatory activities of some novel 6-aryl-2-(p-(methanesulfonyl)phenyl)-4,5-dihydropyridazi-3(2H)-ones” (Eur J Med Chem, 2013).

In data set [1] the test system is Rattus norvegicus. Nature of the data set: Antiinflammatory activity in Wistar rat assessed as inhibition of carrageenan-induced paw edema at 0.05 mmol/kg, po administered 30 mins prior challenge measured after 5 hrs. The class given is functional. Summed up: (§1)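 Wistar rats of either sex, 150–175 g, fasted 16 h, 6 per group. Dosed orally at 0.05 mmol/kg, suspended in 1% CMC in water (10 ml/kg). 30 min later, 0.1 ml of 1% carrageenan in saline injected subplantar into the left hind paw. Paw volume read by plethysmometer at 0, 3 and 5 h. % inhibition = (1 − Vt/Vc) × 100 against the vehicle group.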
For orientation: The carrageenan paw model is a standard test of acute inflammation.

Data set [2] has as its system Rattus norvegicus. The data set can be described thus: Antiinflammatory activity in Wistar rat assessed as inhibition of carrageenan-induced paw edema at 0.05 mmol/kg, po administered 30 mins prior challenge measured after 3 hrs. The class given is functional. Summed up: as §1
The test system of data set [3] is Rattus norvegicus. Nature of the data set: Ulcerogenic activity in Wistar albino rat at 0.15 mmol/kg, po measured after 6 hrs. In kind it is toxicity, organism-based. The settings on record: in vivo. In short, it runs like this: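 Acute gastric ulcer test in Wistar rats (160–220 g) fasted 24 h, randomized into groups of six. Compound (0.15 mmol/kg) suspended in 1% w/v CMC in distilled water (10 ml/kg vehicle) was given orally, with vehicle and etoricoxib groups alongside. Animals were sacrificed under deep ether anesthesia 6 h after dosing.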

Another data set relates to NCI-H522. Nature of the data set: Growth inhibition of human NCI-H522 cells assessed as cell growth at 10 uM after 48 hrs by sulforhodamine B assay. In kind it is functional. The settings on record: NCI-H522, 48 h, read-out: Activity. Background: The SRB assay estimates cell density from bound dye.
A short description of data set [4]: Growth inhibition of human NCI-ADR-RES cells assessed as cell growth at 10 uM after 48 hrs by sulforhodamine B assay. As to conditions: read-out: Activity. The class given is functional.
The next data set relates to NCI-H23. The data set can be described thus: Growth inhibition of human NCI-H23 cells assessed as cell growth at 10 uM after 48 hrs by sulforhodamine B assay. The class given is functional. As to conditions: NCI-H23, 48 h, read-out: Activity.
In a further data set the test system is MOLT-4. The data set can be described thus: Growth inhibition of human MOLT4 cells assessed as cell growth at 10 uM after 48 hrs by sulforhodamine B assay. In kind it is functional. The settings on record: MOLT-4, 48 h, read-out: Activity.
For the next data set, the system named is K562. The data set can be described thus: Growth inhibition of human K562 cells assessed as cell growth at 10 uM after 48 hrs by sulforhodamine B assay. The settings on record: K562, 48 h, read-out: Activity. The class given is functional.
A further data set has as its system SR. The data set can be described thus: Growth inhibition of human SR cells assessed as cell growth at 10 uM after 48 hrs by sulforhodamine B assay. In kind it is functional. As to conditions: read-out: Activity. In short, it runs like this:
(§2)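 Single-dose NCI screen. Tumor lines were cultured in medium with 5% fetal calf serum and 2 mM L-glutamine, preincubated 24 h, then given compound in DMSO. After 48 h continuous exposure, cell growth was estimated by sulforhodamine B protein assay.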

Another data set relates to UO-31. The data set can be described thus: Growth inhibition of human UO31 cells assessed as cell growth at 10 uM after 48 hrs by sulforhodamine B assay. In kind it is functional. The settings on record: UO-31, 48 h, read-out: Activity. In short, it runs like this: as §2
The next data set concerns MDA-MB-435. Nature of the data set: Growth inhibition of human MDA-MB-435 cells assessed as cell growth at 10 uM after 48 hrs by sulforhodamine B assay. In kind it is functional. As to conditions: MDA-MB-435, 48 h, read-out: Activity.
Another data set has as its system HL-60(TB). The data set can be described thus: Growth inhibition of human HL-60(TB) cells assessed as cell growth at 10 uM after 48 hrs by sulforhodamine B assay. The settings on record: HL-60, 48 h, read-out: Activity. The class given is functional.
Another data set deals with SK-MEL-5. The data set can be described thus: Growth inhibition of human SK-MEL-5 cells assessed as cell growth at 10 uM after 48 hrs by sulforhodamine B assay. The class given is functional. The settings on record: SK-MEL-5, 48 h, read-out: Activity.
Another data set concerns T47D. The data set can be described thus: Growth inhibition of human T47D cells assessed as cell growth at 10 uM after 48 hrs by sulforhodamine B assay. In kind it is functional. The settings on record: read-out: Activity. Summed up:
as §2

A further data set relates to MDA-MB-468. The data set can be described thus: Growth inhibition of human MDA-MB-468 cells assessed as cell growth at 10 uM after 48 hrs by sulforhodamine B assay. In kind it is functional. The settings on record: MDA-MB-468, 48 h, read-out: Activity.
The test system of a further data set is SF-295. The data set can be described thus: Growth inhibition of human SF295 cells assessed as cell growth at 10 uM after 48 hrs by sulforhodamine B assay. As to conditions: SF-295, 48 h, read-out: Activity. The class given is functional.
Data set [5] is described as follows: Growth inhibition of human EKVX cells assessed as cell growth at 10 uM after 48 hrs by sulforhodamine B assay. In kind it is functional. As to conditions: read-out: Activity.
A further data set concerns CAKI-1. The data set can be described thus: Growth inhibition of human CAKI-1 cells assessed as cell growth at 10 uM after 48 hrs by sulforhodamine B assay. The class given is functional. As to conditions: CAKI-1, 48 h, read-out: Activity.
A short description of data set [6]: Growth inhibition of human Hs 578T cells assessed as cell growth at 10 uM after 48 hrs by sulforhodamine B assay. The class given is functional. The settings on record: read-out: Activity.
The subject of the next data set is OVCAR-3. Nature of the data set: Growth inhibition of human OVCAR3 cells assessed as cell growth at 10 uM after 48 hrs by sulforhodamine B assay. In kind it is functional. As to conditions: OVCAR-3, 48 h, read-out: Activity.
In a further data set the test system is RPMI-8226. The data set can be described thus: Growth inhibition of human RPMI8226 cells assessed as cell growth at 10 uM after 48 hrs by sulforhodamine B assay. In kind it is functional. The settings on record: RPMI-8226, 48 h, read-out: Activity.

Take `COc1ccc(C2=NN(c3ccc(S(C)(=O)=O)cc3)C(=O)CC2)cc1OC`: the inhibition in vivo (commonly how much of the control response was suppressed) at 50 µmol/kg was found to be 82.4% in the data set on Rattus norvegicus [1] and 66.6% in the data set on Rattus norvegicus [2]. The Activity result with Rattus norvegicus [3] is “Non-toxic”.
With `CS(=O)(=O)c1ccc(N2N=C(c3ccc(Cl)c(Cl)c3)CCC2=O)cc1`, the inhibition in vivo at 50 µmol/kg stood at 34.2% with Rattus norvegicus [1] and 26.6% in the data set on Rattus norvegicus [2].
Regarding `CS(=O)(=O)c1ccc(N2N=C(c3ccc(Cl)cc3)CCC2=O)cc1`, the inhibition in vivo at 50 µmol/kg with Rattus norvegicus [1] worked out at 36.8%; with Rattus norvegicus [2], 26.6%. Besides, the values for the growth at 10 µM (in the data set on NCI-H522; in [4]; in the data set on NCI-H23) were 25.4%, 58.3% and 65.3%, respectively.
For the molecule `CS(=O)(=O)c1ccc(N2N=C(c3ccc(F)cc3)CCC2=O)cc1`, the values for the inhibition in vivo at 50 µmol/kg in the data set on Rattus norvegicus [1] and in the data set on Rattus norvegicus [2] were 73.6% and 60%, respectively. The growth at 10 µM with MOLT-4 was 44.7%; in the data set on K562, 41.8%.
With `COc1ccc(C2=NN(c3ccc(S(C)(=O)=O)cc3)C(=O)CC2)cc1`, the inhibition in vivo at 50 µmol/kg in the data set on Rattus norvegicus [1] was 68.4%; with Rattus norvegicus [2], 46.7%. Also, the growth at 10 µM in the data set on SR was 64%; in the data set with UO-31 it was 62.1%; in the data set on MDA-MB-435 it was 7.92%.
In the case of `CS(=O)(=O)c1ccc(N2N=C(c3ccc(Br)cc3)CCC2=O)cc1`, the inhibition in vivo at 50 µmol/kg was 31.5% in the data set with Rattus norvegicus [1] and 10% in the data set on Rattus norvegicus [2].
As for `CS(=O)(=O)c1ccc(N2N=C(c3ccc(O)c(Cl)c3)CCC2=O)cc1`, the values for the inhibition in vivo at 50 µmol/kg in the data set on Rattus norvegicus [1] and in the data set with Rattus norvegicus [2] were 55.2% and 43.3%, respectively. In addition, the growth at 10 µM in the data set on HL-60(TB) amounted to 66.7%.
Regarding `Cc1ccc(-c2ncc(Cl)cc2-c2ccc(S(C)(=O)=O)cc2)cn1` [ETORICOXIB], the inhibition in vivo at 50 µmol/kg in the data set with Rattus norvegicus [1] amounted to 86.8%; in the data set on Rattus norvegicus [2] it was 83.3%.
The like results for `CS(=O)(=O)c1ccc(N2N=C(c3ccccc3)CCC2=O)cc1` were, in that order, 47.3% and 26.6%.
Take `CS(=O)(=O)c1ccc(N2N=C(c3ccc(Oc4ccccc4)cc3)CCC2=O)cc1`: the inhibition in vivo at 50 µmol/kg with Rattus norvegicus [1] is 65.7%; in the data set with Rattus norvegicus [2], 50%. Also, the growth at 10 µM in the data set on SK-MEL-5 was 35.1%; with UO-31 it was 48.8%; with T47D, 44.4%; with K562, 39.7%; in the data set with MDA-MB-468, 41.6%; in the data set with SF-295 it was 28.8%. In addition, the growth at 10 µM in data set [5] was 20.1%; with CAKI-1 it was 49.8%.
As to `CS(=O)(=O)c1ccc(N2N=C(c3ccc(-c4ccccc4)cc3)CCC2=O)cc1`, the figures for the inhibition in vivo at 50 µmol/kg with Rattus norvegicus [1] and with Rattus norvegicus [2] were 21% and 6.6%, respectively. Further, the growth at 10 µM in [6] was found to be 64.6%; in the data set with OVCAR-3, 42.1%; in data set [5], 29.6%.
`Cc1ccc(O)c(C2=NN(c3ccc(S(C)(=O)=O)cc3)C(=O)CC2)c1`: the inhibition in vivo at 50 µmol/kg amounted to 86.8% in the data set with Rattus norvegicus [1] and 66.6% in the data set with Rattus norvegicus [2]. Moreover, the growth at 10 µM in the data set with UO-31 is 70%. In addition, the Activity result in the data set on Rattus norvegicus [3] is recorded as “Non-toxic”.
Take `CC(C)(C)c1ccc(C2=NN(c3ccc(S(C)(=O)=O)cc3)C(=O)CC2)cc1`: the growth at 10 µM came to 69.6% in the data set on RPMI-8226 and 70.7% in data set [6]. For the same molecule, the inhibition in vivo at 50 µmol/kg stood at 68.4% in the data set on Rattus norvegicus [1] and 50% in the data set with Rattus norvegicus [2].
Turning to `Cc1cc(C2=NN(c3ccc(S(C)(=O)=O)cc3)C(=O)CC2)ccc1O`, the inhibition in vivo at 50 µmol/kg in the data set with Rattus norvegicus [1] is 60.5%; in the data set on Rattus norvegicus [2], 26.6%.
